Active and inactive are the calls of the source. No cut-off for these calls is given here.
How the values were obtained:
[1] = Inhibition of Pseudomonas aeruginosa recombinant His6-tagged PqsD expressed in Escherichia coli BL21(lambda DE3) assessed as anthraniloyl-CoA and beta-ketodecanoic acid conversion to heptyl-4-hydroxyquinoline preincubated for 10 mins prior to substrate addition by LC-MS/MS analysis
In short: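 HHQ formation from anthraniloyl-CoA and β-ketodecanoic acid by purified PqsD (0.1 µM) in 0.05 M MOPS pH 7.0, 0.005% Triton X-100, 0.5% final DMSO; 10 min preincubation with inhibitor at 37 °C, started with anthraniloyl-CoA (5 µM final) and β-ketodecanoic acid (70 µM final); HHQ quantified by LC-MS, DMSO control set to 100%; triplicates.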

Pseudomonas aeruginosa [2] = assay: Binding affinity to Pseudomonas aeruginosa recombinant His6-tagged PqsD expressed in Escherichia coli BL21(lambda DE3) at 100 uM by SPR analysis
In short: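 SPR: wild-type or R223A mutant PqsD amine-coupled to CMD500M chip (5000-6000 RU) at 12 °C; running buffer 50 mM MOPS pH 8.0, 150 mM NaCl, 5% DMSO, 0.1% Triton X-100; compounds at 100 µM final injected twice, 120 s association, 300 s dissociation, 50 µL/min; double referencing with blanks and DMSO calibration.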

[3] = Binding affinity to Pseudomonas aeruginosa recombinant His6-tagged PqsD expressed in Escherichia coli BL21(lambda DE3) measured every 180 seconds by isothermal titration calorimetric analysis
In short: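 ITC at 25 °C in PBS pH 7.4, 10% glycerol, 5% DMSO; 100 µM His6-PqsD in cell titrated with 2 µL injections of 1.0 mM ligand every 180 s; ligand diluted 1:20 from 20 mM DMSO stock; protein quantified by A280 (ε 17,780 M−1 cm−1); stoichiometry and KD fitted.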

Pseudomonas aeruginosa [4] = assay: Competitive binding affinity to Pseudomonas aeruginosa recombinant His6-tagged PqsD ACoA-channel expressed in Escherichia coli BL21(lambda DE3) at 100 uM by SPR analysis in presence of (2-nitrophenyl)methanol
In short: (§1)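 SPR competition: amine-coupled PqsD on CMD500M chip preincubated by adding competitor (100 µM) to running buffer (50 mM MOPS pH 8.0, 150 mM NaCl, 5% DMSO, 0.1% Triton X-100), flushed at 50 µL/min until stable; test compounds (100 µM) then injected twice at 10 µL/min, 120 s association, 300 s dissociation.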

Pseudomonas aeruginosa [5] = assay: Competitive binding affinity to Pseudomonas aeruginosa recombinant His6-tagged PqsD ACoA-channel expressed in Escherichia coli BL21(lambda DE3) at 100 uM by SPR analysis in presence of (2-nitrophenyl)(phenyl)methanol; in short: as §1
Pseudomonas aeruginosa [6] = assay: Inhibition of anthraniloyl coenzyme A binding to Pseudomonas aeruginosa recombinant His6-tagged PqsD ACoA-channel expressed in Escherichia coli BL21(lambda DE3) by SPR analysis
Pseudomonas aeruginosa [7] = assay: Binding affinity to Pseudomonas aeruginosa recombinant His6-tagged PqsD R223A mutant expressed in Escherichia coli BL21(lambda DE3) at 100 uM by SPR analysis
In short: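 Recombinant His6-PqsD R223A (E. coli BL21(λDE3), Ni-NTA purified) amine-coupled to CMD500M chip at 5000-6000 RU. Compounds diluted from 10 mM DMSO stock to 100 µM final in running buffer (50 mM MOPS pH 8.0, 150 mM NaCl, 5% DMSO, 0.1% Triton X-100). Run at 12 °C, 50 µL/min. Each compound injected twice, 120 s association, 300 s dissociation. Data double-referenced against blanks and DMSO calibration.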

Escherichia coli = assay: Inhibition of Escherichia coli RNA polymerase at 200 uM preincubated for 10 mins prior to DNA template and NTPs addition measured after 10 mins by [5,6-3H]-UTP incorporation assay relative to control
In short: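 E. coli RNA polymerase holoenzyme (1 unit) in 40 mM Tris-HCl pH 7.5, 150 mM KCl, 10 mM MgCl2, 10 mM DTT, 0.1% CHAPS, RNase inhibitor, 2% final DMSO; preincubated with compound 10 min at 25 °C; started with plasmid DNA template plus 400 µM ATP/CTP/GTP, 100 µM UTP and [5,6-3H]-UTP, 10 min at 37 °C; TCA-precipitated RNA counted by scintillation.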

Pseudomonas aeruginosa [8] = assay: Binding affinity to tryptically digested Pseudomonas aeruginosa recombinant His6-tagged PqsD ACoA-channel expressed in Escherichia coli BL21(lambda DE3) at 10 uM after 60 mins by MALDI-TOF-MS analysis
In short: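 PqsD (10 µM) and compound (10 µM) preincubated 60 min at 37 °C in 0.05 M MOPS pH 7.0, 0.005% Triton X-100, 0.5% DMSO; buffer exchanged to 0.05 M NH4HCO3 pH 8.1 by diafiltration, trypsin digestion overnight, DTT added; peptides analysed by MALDI-TOF in positive reflector mode, tracking the Cys112-containing fragment.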

Pseudomonas aeruginosa [9] = assay: Binding affinity to Pseudomonas aeruginosa recombinant His6-tagged PqsD ACoA-channel expressed in Escherichia coli BL21(lambda DE3) at 25 uM after 30 mins by LC-ESI-MS analysis
In short: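 PqsD (25 µM) preincubated 30 min at 37 °C with compound (25 µM) in 0.05 M Tris-HCl pH 8.0, 0.5% DMSO; DTT added, then reversed-phase HPLC (C8, water/acetonitrile with 0.05% TFA gradient, 45 °C) coupled to ESI high-resolution TOF MS to detect intact protein–inhibitor adduct mass.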

Pseudomonas aeruginosa [10] = assay: Competitive binding affinity to Pseudomonas aeruginosa recombinant His6-tagged PqsD ACoA-channel expressed in Escherichia coli BL21(lambda DE3) at 1 mM by saturation transfer difference NMR analysis in presence of (2-nitrophenyl)(phenyl)methanol

| SMILES | IC50 [1] [µM] | Activity (Pseudomonas aeruginosa [5]) | other results |
| --- | --- | --- | --- |
| COc1ccc(-c2cc(NC(=O)NC(C)(C)C(=O)O)c(C(=O)O)s2)cc1 | 56 |  |  |
| COc1ccc(-c2cc(NC(N)=O)c(C(=O)O)s2)cc1 | 170 | Active | RU (Pseudomonas aeruginosa [2]): 25; RU (Pseudomonas aeruginosa [7]): 6 |
| COc1ccc(-c2cc(NC(=O)N[C@@H](C)C(=O)O)c(C(=O)O)s2)cc1 | 2 |  | inhibition (Escherichia coli): 10% |
| COc1ccc(-c2cc(NC(=O)N[C@H](C)C(=O)O)c(C(=O)O)s2)cc1 | 54 |  |  |
| COc1ccc(-c2cc(NC(=O)NCC(=O)O)c(C(=O)O)s2)cc1 | 7 |  |  |
| COc1ccc(-c2cc(NC(=O)NCCC(=O)O)c(C(=O)O)s2)cc1 | 37 |  |  |

Second part, led by results:

| IC50 [1] [µM] | Activity (Pseudomonas aeruginosa [5]) | SMILES | other results |
| --- | --- | --- | --- |
| 58 |  | COc1ccc(-c2cc(NC(=O)NCCc3ccccc3)c(C(=O)O)s2)cc1 |  |
| 6 | Active | CCN(Cc1ccccc1)C(=O)Nc1cc(-c2ccc(OC)cc2)sc1C(=O)O | Activity (Pseudomonas aeruginosa [2]): Active; Kd [3]: 6.3 µM; Activity (Pseudomonas aeruginosa [4]): inactive; inhibition (Pseudomonas aeruginosa [6]): Active |
| 2 |  | O=C(CCl)Nc1ccc(-c2cc(NC(=O)N[C@@H](Cc3ccccc3)C(=O)O)c(C(=O)O)s2)cc1 | Activity (Pseudomonas aeruginosa [8]): Active; Activity (Pseudomonas aeruginosa [9]): Active |
| 26 |  | COc1ccc(-c2cc(NC(=O)N[C@H](Cc3ccccc3)C(=O)O)c(C(=O)O)s2)cc1 |  |
| 0.5 | Active | COc1ccc(-c2cc(NC(=O)N[C@@H](Cc3ccccc3)C(=O)O)c(C(=O)O)s2)cc1 | Activity (Pseudomonas aeruginosa [10]): Active; inhibition (Escherichia coli): 10% |
| 20 | Active | NC(=O)Nc1cc(-c2ccc(Oc3ccccc3)cc2)sc1C(=O)O | Activity (Pseudomonas aeruginosa [2]): Active; Activity (Pseudomonas aeruginosa [4]): Active |

Source: ChEMBL document CHEMBL3085679, “Combining in silico and biophysical methods for the development of Pseudomonas aeruginosa quorum sensing inhibitors: an alternative approach for structure-based drug design” (J Med Chem, 2013)
